Measurements reported in ChEMBL document CHEMBL1833959, “Itraconazole side chain analogues: structure-activity relationship studies for inhibition of endothelial cell proliferation, vascular endothelial growth factor receptor 2 (VEGFR2) glycosylation, and hedgehog signaling” (2011).
Calls of active or inactive are those of the source. The calls are words filed in the database; no cut-off is given here.

Legend:
[1] = target: Vascular endothelial growth factor receptor 2 (Homo sapiens) (UniProt P35968); assay: Inhibition of VEGFR2 glycosylation in human HUVEC cells at 2 uM after 24 hrs by Western blot analysis; type: cell-based
How it was run: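 Pooled HUVEC (passage ≤8, EGM-2) seeded 5 × 10^4 per well, recovered overnight, then given fresh media with analogue added from 200X DMSO stocks; 24 h exposure. Cells lysed in 2X SDS sample buffer (ice 10 min, boiled 10 min), 6% SDS-PAGE, PVDF blot probed with anti-VEGFR2 and HRP anti-rabbit IgG, ECL detection.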

HUVEC = assay: Ratio of itraconazole IC50 to compound IC50 for antiangiogenic activity in human HUVEC cells assessed as inhibition of cell proliferation; type: functional
[2] = Inhibition of hedgehog signaling pathway in mouse Ptch+/- p53-/- medulloblastoma cells assessed as inhibition of receptor-mediated Gli1 transcriptional activity at antiproliferative IC90 concentration after 24 hrs by RT-PCR analysis relative to control
[3] = Ratio of itraconazole IC50 to compound IC50 for antiproliferative activity against mouse Ptch+/- p53-/- medulloblastoma cells isolated from allografts in nude Harlan mouse after 96 hrs; type: functional, Medulloblastoma cell
How it was run: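 Ptch−/+;p53−/− MB cells from nude-mouse allografts (ficoll-purified, three neurosphere passages, CD15 confirmed by flow cytometry) disaggregated and seeded in NBMedia with multiple analogue concentrations for 96 h. Cell number read by MTS-type CellTiter 96 AQueous absorbance; IC50 fitted from dose–response curves of mean corrected absorbance normalized to control, expressed relative to itraconazole.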

Sequence of Vascular endothelial growth factor receptor 2 (Homo sapiens) (P35968 whole entry): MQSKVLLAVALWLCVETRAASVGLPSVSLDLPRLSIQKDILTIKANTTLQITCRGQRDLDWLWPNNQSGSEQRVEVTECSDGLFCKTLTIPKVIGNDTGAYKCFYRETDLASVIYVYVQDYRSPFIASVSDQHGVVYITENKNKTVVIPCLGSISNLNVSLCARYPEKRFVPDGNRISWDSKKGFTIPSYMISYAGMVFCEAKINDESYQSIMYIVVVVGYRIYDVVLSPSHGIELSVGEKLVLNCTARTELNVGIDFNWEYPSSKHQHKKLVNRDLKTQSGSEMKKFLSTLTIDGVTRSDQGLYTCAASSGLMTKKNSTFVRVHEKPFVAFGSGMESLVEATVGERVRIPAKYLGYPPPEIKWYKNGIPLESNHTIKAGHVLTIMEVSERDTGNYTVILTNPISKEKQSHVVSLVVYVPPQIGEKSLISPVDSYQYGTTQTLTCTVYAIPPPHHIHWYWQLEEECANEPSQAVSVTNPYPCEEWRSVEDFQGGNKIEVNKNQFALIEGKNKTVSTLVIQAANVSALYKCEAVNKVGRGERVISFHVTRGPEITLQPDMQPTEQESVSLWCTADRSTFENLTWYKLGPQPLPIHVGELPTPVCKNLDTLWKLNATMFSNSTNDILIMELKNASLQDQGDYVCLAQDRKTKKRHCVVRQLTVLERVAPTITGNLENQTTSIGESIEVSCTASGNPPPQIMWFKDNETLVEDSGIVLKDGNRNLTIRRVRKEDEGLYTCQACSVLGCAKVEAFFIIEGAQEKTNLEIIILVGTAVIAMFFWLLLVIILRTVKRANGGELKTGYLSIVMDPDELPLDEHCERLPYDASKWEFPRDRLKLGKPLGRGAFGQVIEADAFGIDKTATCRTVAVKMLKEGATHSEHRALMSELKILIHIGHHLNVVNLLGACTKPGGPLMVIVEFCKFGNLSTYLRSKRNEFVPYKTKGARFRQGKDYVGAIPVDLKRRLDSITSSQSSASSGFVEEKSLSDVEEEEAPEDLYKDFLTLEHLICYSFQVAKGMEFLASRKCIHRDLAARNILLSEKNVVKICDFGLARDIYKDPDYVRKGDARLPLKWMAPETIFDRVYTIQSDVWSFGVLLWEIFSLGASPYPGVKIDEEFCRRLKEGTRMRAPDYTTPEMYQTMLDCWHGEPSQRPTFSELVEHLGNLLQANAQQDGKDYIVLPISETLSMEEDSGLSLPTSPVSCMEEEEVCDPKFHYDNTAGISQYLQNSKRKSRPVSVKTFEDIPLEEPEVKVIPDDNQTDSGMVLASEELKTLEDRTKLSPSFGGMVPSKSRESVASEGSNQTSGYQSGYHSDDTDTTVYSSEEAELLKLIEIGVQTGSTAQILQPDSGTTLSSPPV

inhibition [1]	fold change (FC) [2]	SMILES	Ratio IC50 (HUVEC)	Ratio IC50 [3]
inactive	> 0.45	CCCCn1ncn(-c2ccc(N3CCN(c4ccc(OC[C@@H]5CO[C@@](Cn6cncn6)(c6ccc(Cl)cc6Cl)O5)cc4)CC3)cc2)c1=O	2.1	0.7
inactive	> 0.45	CCn1ncn(-c2ccc(N3CCN(c4ccc(OC[C@@H]5CO[C@@](Cn6cncn6)(c6ccc(Cl)cc6Cl)O5)cc4)CC3)cc2)c1=O	2.94	1.62
Active		CC[C@@H](C)n1ncn(-c2ccc(N3CCN(c4ccc(OC[C@@H]5CO[C@@](Cn6cncn6)(c6ccc(Cl)cc6Cl)O5)cc4)CC3)cc2)c1=O	1.1	1.4
Active	< 0.15	CCCn1ncn(-c2ccc(N3CCN(c4ccc(OC[C@@H]5CO[C@@](Cn6cncn6)(c6ccc(Cl)cc6Cl)O5)cc4)CC3)cc2)c1=O	1.06	1.01
inactive	> 0.45	CC(C)n1ncn(-c2ccc(N3CCN(c4ccc(OC[C@@H]5CO[C@@](Cn6cncn6)(c6ccc(Cl)cc6Cl)O5)cc4)CC3)cc2)c1=O	2.18	1.06
inactive		CC[C@@H](C)n1ncn(-c2ccc(N3CCN(c4ccc(OC[C@H]5CO[C@@](Cn6cncn6)(c6ccc(Cl)cc6Cl)O5)cc4)CC3)cc2)c1=O	3.9	1.7
Active		CC[C@H](C)n1ncn(-c2ccc(N3CCN(c4ccc(OC[C@@H]5CO[C@@](Cn6cncn6)(c6ccc(Cl)cc6Cl)O5)cc4)CC3)cc2)c1=O	0.8	1.3
inactive		CC[C@@H](C)n1ncn(-c2ccc(N3CCN(c4ccc(OC[C@@H]5CO[C@](Cn6cncn6)(c6ccc(Cl)cc6Cl)O5)cc4)CC3)cc2)c1=O	3.7	2.3
inactive	> 0.45	Cn1ncn(-c2ccc(N3CCN(c4ccc(OC[C@@H]5CO[C@@](Cn6cncn6)(c6ccc(Cl)cc6Cl)O5)cc4)CC3)cc2)c1=O	4	2.71
Active		CC[C@@H](C)n1ncn(-c2ccc(N3CCN(c4ccc(OC[C@H]5CO[C@](Cn6cncn6)(c6ccc(Cl)cc6Cl)O5)cc4)CC3)cc2)c1=O	2.5	1.7
Active		CC[C@H](C)n1ncn(-c2ccc(N3CCN(c4ccc(OC[C@H]5CO[C@](Cn6cncn6)(c6ccc(Cl)cc6Cl)O5)cc4)CC3)cc2)c1=O	1.6	1.3

More lines, now with the values behind:

SMILES	inhibition [1]	fold change (FC) [2]	Ratio IC50 (HUVEC)	Ratio IC50 [3]
O=c1[nH]ncn1-c1ccc(N2CCN(c3ccc(OC[C@@H]4CO[C@@](Cn5cncn5)(c5ccc(Cl)cc5Cl)O4)cc3)CC2)cc1	inactive	< 0.15	2.78	0.89
CC(C)Cn1ncn(-c2ccc(N3CCN(c4ccc(OC[C@@H]5CO[C@@](Cn6cncn6)(c6ccc(Cl)cc6Cl)O5)cc4)CC3)cc2)c1=O	Active	> 0.45	1.32	0.86
CC[C@H](C)n1ncn(-c2ccc(N3CCN(c4ccc(OC[C@H]5CO[C@@](Cn6cncn6)(c6ccc(Cl)cc6Cl)O5)cc4)CC3)cc2)c1=O	Active		3.1	2.1
C#CCCCn1ncn(-c2ccc(N3CCN(c4ccc(OC[C@H]5CO[C@](Cn6cncn6)(c6ccc(Cl)cc6Cl)O5)cc4)CC3)cc2)c1=O	inactive	< 0.15	0.14	0.71
CCC(C)n1ncn(-c2ccc(N3CCN(c4ccc(OCC5COC(Cn6cncn6)(c6ccc(Cl)cc6Cl)O5)cc4)CC3)cc2)c1=O (configuration not stated) [ITRACONAZOLE]	Active	< 0.15	1	1
O=C(c1ccccc1)c1ccc(OCCCCCCn2ncn(-c3ccc(N4CCN(c5ccc(OC[C@@H]6CO[C@@](Cn7cncn7)(c7ccc(Cl)cc7Cl)O6)cc5)CC4)cc3)c2=O)cc1	inactive	> 0.45	>69.9	0.8
CC[C@H](C)n1ncn(-c2ccc(N3CCN(c4ccc(OC[C@@H]5CO[C@](Cn6cncn6)(c6ccc(Cl)cc6Cl)O5)cc4)CC3)cc2)c1=O	Active		3.2	1.5
O=c1n(-c2ccc(N3CCN(c4ccc(OC[C@@H]5CO[C@@](Cn6cncn6)(c6ccc(Cl)cc6Cl)O5)cc4)CC3)cc2)cnn1CC1CCCC1	Active	0.16	0.5	0.5
CCC1(Cn2ncn(-c3ccc(N4CCN(c5ccc(OC[C@@H]6CO[C@@](Cn7cncn7)(c7ccc(Cl)cc7Cl)O6)cc5)CC4)cc3)c2=O)COC1	Active	0.16	0.77	0.74
N#CCCCCCn1ncn(-c2ccc(N3CCN(c4ccc(OC[C@@H]5CO[C@@](Cn6cncn6)(c6ccc(Cl)cc6Cl)O5)cc4)CC3)cc2)c1=O	Active	0.16	0.18	0.84
CCCC(C)n1ncn(-c2ccc(N3CCN(c4ccc(OC[C@@H]5CO[C@@](Cn6cncn6)(c6ccc(Cl)cc6Cl)O5)cc4)CC3)cc2)c1=O (mixture of isomers)	Active	< 0.15	0.75	0.38
O=c1n(-c2ccc(N3CCN(c4ccc(OC[C@@H]5CO[C@@](Cn6cncn6)(c6ccc(Cl)cc6Cl)O5)cc4)CC3)cc2)cnn1C1CCCCC1	Active	> 0.45	0.44	0.37
CC/C=C/CCn1ncn(-c2ccc(N3CCN(c4ccc(OC[C@@H]5CO[C@@](Cn6cncn6)(c6ccc(Cl)cc6Cl)O5)cc4)CC3)cc2)c1=O	inactive	< 0.15	1.57	0.63
CC(C)CCn1ncn(-c2ccc(N3CCN(c4ccc(OC[C@@H]5CO[C@@](Cn6cncn6)(c6ccc(Cl)cc6Cl)O5)cc4)CC3)cc2)c1=O	Active	< 0.15	1.42	0.41
CCC#CCCn1ncn(-c2ccc(N3CCN(c4ccc(OC[C@@H]5CO[C@@](Cn6cncn6)(c6ccc(Cl)cc6Cl)O5)cc4)CC3)cc2)c1=O	inactive	< 0.15	1.09	1.07
[N-]=[N+]=NCCCCCCn1ncn(-c2ccc(N3CCN(c4ccc(OC[C@@H]5CO[C@@](Cn6cncn6)(c6ccc(Cl)cc6Cl)O5)cc4)CC3)cc2)c1=O	Active	0.16	0.3	0.7
CC1(CCn2ncn(-c3ccc(N4CCN(c5ccc(OC[C@@H]6CO[C@@](Cn7cncn7)(c7ccc(Cl)cc7Cl)O6)cc5)CC4)cc3)c2=O)N=N1	Active	0.16	>13.8	1.32
CCCCCn1ncn(-c2ccc(N3CCN(c4ccc(OC[C@@H]5CO[C@@](Cn6cncn6)(c6ccc(Cl)cc6Cl)O5)cc4)CC3)cc2)c1=O	inactive	< 0.15	1.09	0.66
CC/C=C\CCn1ncn(-c2ccc(N3CCN(c4ccc(OC[C@@H]5CO[C@@](Cn6cncn6)(c6ccc(Cl)cc6Cl)O5)cc4)CC3)cc2)c1=O	inactive	< 0.15	0.73	0.94
